# Columns and labels:
# Type in all cases: functional
# [1] = system: HL-60(TB); assay: Cytotoxicity against human HL-60(TB) cells assessed as cell growth at 1 uM after 48 hrs by sulforhodamine B assay; conditions: HL-60, 48 h, read-out: Activity
# Procedure, shortened: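 NCI 60-cell panel. Cells are grown in RPMI 1640 with 5% FBS and 2 mM L-glutamine, seeded at 5000–40,000 cells/well according to doubling time, and preincubated 24 h. Time-zero plates are TCA-fixed. Compound from DMSO stock is given at five 10-fold or 1/2-log concentrations for 48 h at 37 °C, 5% CO2. Suspension cells are fixed with 80% TCA (final 16%) and SRB-stained, with absorbance at 515 nm. Percent growth is derived from Tz, control and test readings.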
# [2] = system: NCI-H226; assay: Cytotoxicity against human NCI-H226 cells assessed as cell growth at 100 nM after 48 hrs by sulforhodamine B assay; conditions: NCI-H226, 48 h, read-out: Activity
# [3] = system: MCF7; assay: Cytotoxicity against human MCF7 cells assessed as cell growth at 10 uM after 48 hrs by sulforhodamine B assay; conditions: MCF7, 48 h, read-out: Activity
# [4] = system: MDA-MB-435; assay: Cytotoxicity against human MDA-MB-435 cells assessed as cell growth at 0.01 uM after 48 hrs by sulforhodamine B assay; conditions: MDA-MB-435, 48 h, read-out: Activity
# [5] = system: MCF7; assay: Cytotoxicity against human MCF7 cells assessed as cell growth at 0.001 uM after 48 hrs by sulforhodamine B assay; conditions: MCF7, 48 h, read-out: Activity
# [6] = system: RXF 393; assay: Cytotoxicity against human RXF393 cells assessed as cell growth at 10 uM after 48 hrs by sulforhodamine B assay; conditions: RXF 393, 48 h, read-out: Activity
# [7] = system: CAKI-1; assay: Cytotoxicity against human Caki1 cells assessed as cell growth at 1 uM after 48 hrs by sulforhodamine B assay; conditions: CAKI-1, 48 h, read-out: Activity
# [8] = system: SK-MEL-28; assay: Cytotoxicity against human SK-MEL-28 cells assessed as cell growth at 0.001 uM after 48 hrs by sulforhodamine B assay; conditions: SK-MEL-28, 48 h, read-out: Activity
# [9] = system: DU-145; assay: Cytotoxicity against human DU145 cells assessed as cell growth at 0.01 uM after 48 hrs by sulforhodamine B assay; conditions: DU-145, 48 h, read-out: Activity
# [10] = system: SR; assay: Growth inhibition of human SR cells after 48 hrs by sulforhodamine B assay
# Procedure, shortened: (§1)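 NCI 60-cell screen, five-dose mode. Cells grown in RPMI 1640 with 5% FBS and 2 mM L-glutamine and plated at 5000-40,000 cells/well according to doubling time. After 24 h preincubation, a Tz plate was TCA-fixed. Five concentrations (10-fold or 1/2 log dilutions) were applied for 48 h at 37 °C. SRB staining read at 515 nm. IC50 taken from [(Ti-Tz)/(C-Tz)]×100 = 50.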
# [11] = system: SK-MEL-5; assay: Cytotoxicity against human SK-MEL-5 cells assessed as cell growth at 1 uM after 48 hrs by sulforhodamine B assay; conditions: SK-MEL-5, 48 h, read-out: Activity
# [12] = system: HCC 2998; assay: Cytotoxicity against human HCC2998 cells assessed as cell growth at 10 uM after 48 hrs by sulforhodamine B assay; conditions: HCC 2998, 48 h, read-out: Activity
# [13] = Cytotoxicity against human […] cells assessed as cell growth at 10 uM after 48 hrs by sulforhodamine B assay; conditions: read-out: Activity
# [14] = system: SR; assay: Cytotoxicity against human SR cells assessed as cell growth at 0.001 uM after 48 hrs by sulforhodamine B assay; conditions: read-out: Activity
# [15] = system: HCC 2998; assay: Cytotoxicity against human HCC2998 cells assessed as cell growth at 1 uM after 48 hrs by sulforhodamine B assay; conditions: HCC 2998, 48 h, read-out: Activity
# [16] = system: NCI-H460; assay: Cytotoxicity against human NCI-H460 cells assessed as cell growth at 1 uM after 48 hrs by sulforhodamine B assay; conditions: NCI-H460, 48 h, read-out: Activity
# [17] = system: HCC 2998; assay: Growth inhibition of human HCC2998 cells after 48 hrs by sulforhodamine B assay; conditions: HCC 2998, 48 h; for CC50: read-out: LC50 (the source's name); procedure, shortened: as §1
# [18] = system: ACHN; assay: Cytotoxicity against human ACHN cells assessed as cell growth at 0.01 uM after 48 hrs by sulforhodamine B assay; conditions: read-out: Activity
# [19] = system: SK-MEL-28; assay: Growth inhibition of human SK-MEL-28 cells after 48 hrs by sulforhodamine B assay; conditions: SK-MEL-28, 48 h; for CC50: read-out: LC50 (the source's name); procedure, shortened: as §1
# [20] = system: NCI-H226; assay: Growth inhibition of human NCI-H226 cells after 48 hrs by sulforhodamine B assay; conditions: NCI-H226, 48 h; for CC50: read-out: LC50 (the source's name); procedure, shortened: as §1
# [21] = system: SF-295; assay: Cytotoxicity against human SF295 cells assessed as cell growth at 100 nM after 48 hrs by sulforhodamine B assay; conditions: SF-295, 48 h, read-out: Activity
# [22] = system: NCI-H226; assay: Cytotoxicity against human NCI-H226 cells assessed as cell growth at 10 uM after 48 hrs by sulforhodamine B assay; conditions: NCI-H226, 48 h, read-out: Activity
# [23] = system: SR; assay: Cytotoxicity against human SR cells assessed as cell growth at 100 nM after 48 hrs by sulforhodamine B assay; conditions: read-out: Activity
# [24] = system: RXF 393; assay: Cytotoxicity against human RXF393 cells assessed as cell growth at 100 nM after 48 hrs by sulforhodamine B assay; conditions: RXF 393, 48 h, read-out: Activity
# [25] = system: RXF 393; assay: Growth inhibition of human RXF393 cells after 48 hrs by sulforhodamine B assay; conditions: RXF 393, 48 h; procedure, shortened: as §1
# [26] = system: RXF 393; assay: Cytotoxicity against human RXF393 cells assessed as cell growth at 1 uM after 48 hrs by sulforhodamine B assay; conditions: RXF 393, 48 h, read-out: Activity
# [27] = system: RXF 393; assay: Cytotoxicity against human RXF393 cells assessed as cell growth at 0.001 uM after 48 hrs by sulforhodamine B assay; conditions: RXF 393, 48 h, read-out: Activity
# [28] = system: PC-3; assay: Cytotoxicity against human PC3 cells assessed as cell growth at 10 uM after 48 hrs by sulforhodamine B assay; conditions: PC-3, 48 h, read-out: Activity
# [29] = system: UO-31; assay: Cytotoxicity against human UO31 cells assessed as cell growth at 10 uM after 48 hrs by sulforhodamine B assay; conditions: UO-31, 48 h, read-out: Activity
Structure (SMILES),growth at 1 µM [1] [%],growth at 0.1 µM [2] [%],growth at 10 µM [3] [%],growth at 0.01 µM [4] [%],growth at 0.001 µM [5] [%],growth at 10 µM [6] [%],growth at 1 µM [7] [%],growth at 0.001 µM [8] [%],growth at 0.01 µM [9] [%],GI50 [10] [nM],LC50 (concentration killing 50% of cells) [10] [µM],TGI [10] [µM],growth at 10 µM [12] [%],growth at 10 µM [13] [%],growth at 0.001 µM [14] [%],growth at 1 µM [15] [%],growth at 1 µM [16] [%],GI50 [17] [nM],TGI [17] [nM],CC50 [17] [µM],other results
COc1cc(C)cc(-c2nn(CC#N)cc2-c2ccnc(-c3ccc(N(C)C)cc3)c2)c1,-1,49,-13,94,104,-24,4,100,99,461,> 100,> 10,-76,-28,96,-51,-27,455,1930,9.69,growth at 1 µM [11]: -40%; growth at 0.01 µM [18]: 98%; GI50 [19]: 776 nM; TGI [19]: > 100 µM; CC50 [19]: > 100 µM; GI50 [20]: 968 nM; TGI [20]: 127 µM; CC50 [20]: > 100 µM; growth at 0.1 µM [21]: 3%; growth at 10 µM [22]: -22%; growth at 0.1 µM [23]: 26%; growth at 0.1 µM [24]: -25%; GI50 [25]: 258 nM; LC50 (concentration killing 50% of the starting cells) [25]: > 100 µM; TGI [25]: 633 nM; growth at 1 µM [26]: -21%; growth at 0.001 µM [27]: 105%
Cc1cc(O)cc(-c2nn(CC#N)cc2-c2ccnc(-c3ccc(Oc4ccccc4)cc3)c2)c1,-27,95,-82,95,92,-87,-24,91,96,3770,> 100,37.2,-95,-14,94,-94,-79,1910,3390,6.02,growth at 10 µM [28]: -60%; growth at 0.01 µM [18]: 95%; GI50 [19]: 4920 nM; TGI [19]: 17 µM; CC50 [19]: 41.4 µM; GI50 [20]: 3220 nM; TGI [20]: 12.2 µM; CC50 [20]: 64.5 µM; growth at 0.1 µM [21]: 87%; growth at 10 µM [22]: -63%; growth at 0.1 µM [23]: 96%; growth at 10 µM [29]: -81%; growth at 0.1 µM [24]: 101%; GI50 [25]: 2080 nM; LC50 (concentration killing 50% of the starting cells) [25]: 8.92 µM; TGI [25]: 4310 nM; growth at 1 µM [26]: -58%; growth at 0.001 µM [27]: 88%
